In the RNAGym collection of RNA variant scans (doi:10.1126/science.aae0568) one finds yeast fitness data, which are given here for 37 variants.

Sequences and labels used below:
B1: tRNA (parent)
chain: GUUCCGUUGGCGUAAUGGUAACGCGUCUCCCUCCUAAGGAGAAGACUGCGGGUUCGAGUCCCGUACGGAACG

This sample holds only a part of the variants without activity.

The series covers variants of B1. The experiment in a line: yeast fitness relative to wild type (ratio to wild type); higher = fitter; tRNA-Arg(CCU), competitive growth, 37 C, YPD. The gist of the method:
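Genotype frequency changes were the basis for Darwinian fitness relative to wild type. The frequencies came from 100-nucleotide paired-end sequencing of gene amplicons from the start population and each end population of pooled yeast strains with tRNA-Arg(CCU) gene variants at the native locus. Competition ran in YPD at 37°C for 24 hours in six replicates, genotypes needed ≥ 100 starting reads, and estimates < 0.5 were set to 0.5.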
In the case of GUUCCGUUGGCGAAAUGGUAACGCGUCACCCUCCUAAGGAGAAGACUGCGGGUUCGAGUCCCGUACGGAACG [U13A U28A], the yeast fitness was 0.772.

On to GUUCCGUUGGCGAAAUGGUAACGCGUCUCCCUCCCCUGGAGAAGACUGCCGGUUCGAGUCCCGUACGGAACG [U13A U35C A36C A37U G50C], for which the yeast fitness was not above 0.5.

Turning to GUUCCGUUGGCGAAAUGGUAACGCGUCUCCCUCCUAAGGAGAAGACUGCGGGUCCGAGUCCUGUACGGAACG [U13A U54C C62U], the yeast fitness was 0.679.

For the variant GUUCCGUUGGCGAAACGGUAACGCGUCUCCCUCAUAAGGAGAAGACUGCGGGUUCGAGUCCCGUACGGAACG [U13A U16C C34A], the yeast fitness was not above 0.5.

Regarding GUUCCGUUGGCGAAAUGGUAACGCGUCUCCCUCCUAAGGAGAAGACUGCGGGUUCAAGUCGCGUACGGAGCG [U13A G56A C61G A70G], the yeast fitness was not above 0.5.

On to GUUCCGUUGGCGAAAAGGUAACGCGUCUCCCUCCUAAGGAGAAGACUGCGGGUUCGAGUCUCCUACGGAACG [U13A U16A C61U G63C], for which the yeast fitness was not above 0.5.

On to GUUCCGUUGGCGCCAUGGUAACGCGUCUCCCUCCUAAGGAGAAGACUGCGGGUUCGAGUUCUGAACGGAACG [U13C A14C C60U C62U U64A], for which the yeast fitness was not above 0.5.

Turning to GUUCCGUUGGCGCCAUGGUAACGCGUCUCCCUCCUAAGGAGAAGACUGCGGGUUCGAGUCCCGCCCGGAACG [U13C A14C U64C A65C], the yeast fitness is not above 0.5.

Turning to GUUCCGUUGGCGAAAUGGUAACGCGUCUCCCACCUAAGGAGAAGACUGCGGGUUCGAGUGCCGUACGGAACG [U13A U32A C60G], the yeast fitness was not above 0.5.

With GUUCCGUUGGCGAAAUGGUAACGCGUCCCCCUCCUAAGGAGAAGACUGCGGGUUAGAGUCCCGUACGGAACG [U13A U28C C55A], the yeast fitness came out at 0.595.

Turning to GUUCCGUUGGCGAAAUGGUAACGCGUCCCCCUCCUAAGGAGAAGUCUGCGGGUUCGAGUCCCGUACGGAACG [U13A U28C A45U], the yeast fitness was determined as 0.702.

As to GUUCCGUUGGCGAAAUGGUAACGCGUCUCCCUCCUAAGGACGAGACUGCGGGUUCGAGUCCCGUACAGAACG [U13A G41C A42G G67A], the yeast fitness is not above 0.5.

Consider GUUCCGUUGGCGAAAUGGUAACGCGUCCCCCUCCUAAGGAGAAGACUGCGGGUUCGAGUGCCGUAGGGAACG [U13A U28C C60G C66G], for which the yeast fitness amounted to 0.6.

On to GUUCCGUUGGCGAAAUGGUAACGCGUCCCCCUCCUAAGGAAAAAACUGCGGGUUCGAGUCCCGUACGGAACG [U13A U28C G41A G44A], for which the yeast fitness is not above 0.5.

Regarding GUUCCGUUGGCGAAAUGGAAACGCGUCUCCCUCCUAAGGAGAAGACUGCGGGUUCGAGUCCCGUACGGAACG [U13A U19A], the yeast fitness was determined as 0.828.

For the variant GUUCCGUUGGCGCGAUGGUAACGGGUCUCCCUCCUAAGGAGAAGACUGCGGGUUCGAGUCCCGUACGGAACG [U13C A14G C24G], the yeast fitness was not above 0.5.

In the case of GUUCCGUUGGCGAAAAGGUAACGGGUCUCCCUGCUAAGGAGAAGACUGCGGGUUCGAGUCCGGUACGGAACG [U13A U16A C24G C33G C62G], the yeast fitness was not above 0.5.

With GUUCCGUUGGCGAAAUGGUAACGCGUCUCCCUCCUAAGGAGAAGACUGCGGGUUCGAGUCCCGUACGCAACG [U13A G68C], the yeast fitness was 0.762.

With GUUCCGUUGGCGAAAUGGUAACGCGUCUCCCUCCUAAGGAGAAGACUGCGGGUUCGAGUCCCGUACGAAACG [U13A G68A], the yeast fitness turned out to be 0.864.

As to GUUCCGUUGGCGAAAUGGUAACGCGUCCCCCUGCUAAAGAGAAGACUGCGGGUUCGAGUCCCGGACGGAACG [U13A U28C C33G G38A U64G], the yeast fitness was not above 0.5.

GUUCCGUUGGCGAAAUGGUAACGCGUCUCCCUCCUAAGGAGAAGACUACGGGUUCGAGUCCCGUACCGAACG [U13A G48A G67C]: the yeast fitness amounted to 0.608.

For the variant GUUCCGUUGGCGAAAUGGUAACGCGUCUCCCUCCUAAGGAGAAGACUGCGGGUCCGAGUCCUGUACGCAACG [U13A U54C C62U G68C], the yeast fitness is not above 0.5.

Regarding GUUCCGUUGGCGAAAUGGUAACGCGUCACCCUCCUAAGGAGAAGACGGCGGGUUCGAGUCCUGUUCGGAACG [U13A U28A U47G C62U A65U], the yeast fitness is not above 0.5.

In the case of GUUCCGUUGGCGAAAUGGUAACGCGUCUCCCUCCUAAGGAGAAGACUCCGGGUUCGAGUCCCGUACGGAACG [U13A G48C], the yeast fitness worked out at 1.1.

On to GUUCCGUUGGCGAAAUGGUAACGCGUCCCCCUCCUAAGGAGAAGACUGCGGGUUCGACUCCCGUACGGUACG [U13A U28C G58C A69U], for which the yeast fitness was found to be 0.7.

Consider GUUCCGUUGGCGAAAUGGUAACGCGUCUCCCUCCUAAGGAGAAGACUGCGCGUUCGAGUCCCGUACGGAACG [U13A G51C], for which the yeast fitness came to 0.58.

Turning to GUUCCGUUGGCGAAAUGGUAACGCGUCUCCCUCCUAAGGAGAAGACUGCGGGUUCGAGUCCCGUACUGAACG [U13A G67U], the yeast fitness is 0.727.

As to GUUCCGUUGGCGAAAUGGUAACGCGUCUCCCUCCUAAGGAGAAGACUGCGGGUUCGAGUCCCGUACAGAACG [U13A G67A], the yeast fitness turned out to be 0.9.

On to GUUCCGUUGGCGAAAUGGUAACGCGUCUCCCCCCUAAGGAGAAGACUGCGGGUUCGAGUCCCGUGCGGAACG [U13A U32C A65G], for which the yeast fitness came to 0.705.

In the case of GUUCCGUUGGCGAAAUGGUAACGCGUCUCCCCCCUAAGGAGAAGACUGCGGGUGCGAGUCCUGUACGGAACG [U13A U32C U54G C62U], the yeast fitness was not above 0.5.

For GUUCCGUUGGCGAAAUGGUAACGCGUCUCCCUCCUAAGGAGAAGACAGCGGGUUCGAGUACCGUACGGAACG [U13A U47A C60A], the yeast fitness came out at 0.58.

On to GUUCCGUUGGCGCGAUGGUAACGCGUCUCCCUCCUAAGGAGCAGACUGCGGGUUCGAGUCCGGUACGGAACG [U13C A14G A42C C62G], for which the yeast fitness was not above 0.5.

For GUUCCGUUGGCGAAAUGGUAACGCGUCACGCUCCUAAGGAGAAGAUUGCGGGUUCCAGUCGCGUACGGAACG [U13A U28A C30G C46U G56C C61G], the yeast fitness was not above 0.5.

In the case of GUUCCGUUGGCGAAAUGGUAACGCGUCUCCCUCCUAAGGAGAAGACUGCUGGUUCGAGUCCCGUACGGAACG [U13A G50U], the yeast fitness stood at 0.838.

On to GUUCCGUUGGCGAAAUGGUAACGCGUCCCCCUCCUAAGGAGAAGACUGCGGGUUCGAGUCCCGUACGGCACG [U13A U28C A69C], for which the yeast fitness was found to be 0.76.

Regarding GUUCCGUUGGCGAAAUGGUAACGCGUCCCCCUCCUAAGGAGAAGACUGCGGGUUCGAGUCCCGAACGGAACG [U13A U28C U64A], the yeast fitness was determined as 0.718.

For GUUCCGUUGGCGAAAUGGUAACGCGGCUCGCUCCUAAGGAGAAGACUGGGGGUUCGAGUCCCGUACGGAACG [U13A U26G C30G C49G], the yeast fitness turned out to be 0.501.
